Data reported in ChEMBL document CHEMBL1212913, “Quinazolin-4-one derivatives: A novel class of noncompetitive NR2C/D subunit-selective N-methyl-D-aspartate receptor antagonists” (J Med Chem, 2010).

Assays:
[1] = biological target: Glutamate NMDA receptor; Grin1/Grin2a (Rattus norvegicus, UniProt P35439+Q00959); test: Antagonist activity at rat recombinant NR1-NR2A receptor expressed in Xenopus oocytes at holding potential of -40mV by two-electrode voltage-clamp electrophysiology; type: functional, cell-based, Oocyte; conditions: read-out: IC50
How it was run: (§1)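 Oocytes expressing rat NR1-1a with NR2A, NR2B, NR2C or NR2D, clamped at −40 mV in Ba2+/HEPES recording solution pH 7.4, 23°C. Current evoked by 100 μM glutamate plus 30 μM glycine. Final DMSO 0.05-0.5%, 5-7 inhibitor concentrations, ≥4 oocytes each. IC50 from Hill fit of normalized mean composite data. […] Some NR2A oocytes given BAPTA-AM or K-BAPTA.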

Rattus norvegicus [2] = organism: Rattus norvegicus; test: Selectivity ratio of IC50 for rat recombinant GLuR1 to IC50 for rat recombinant NR1-NR2D receptor
How it was run: (§2)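 Ratio of fitted IC50 values, either NR2A/NR2D or GluR1/NR2D, from two-electrode voltage-clamp Hill fits in oocytes. Where noted, calculated from IC50 values rounded to the nearest μM.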

Rattus norvegicus [3] = organism: Rattus norvegicus; test: Selectivity ratio of IC50 for rat recombinant NR1-NR2A receptor to IC50 for rat recombinant NR1-NR2D receptor; how it was run: as §2
[4] = biological target: Glutamate NMDA receptor; Grin1/Grin2b (Rattus norvegicus, UniProt P35439+Q00960); test: Antagonist activity at rat recombinant NR1-NR2B receptor expressed in Xenopus oocytes at holding potential of -40mV by two-electrode voltage-clamp electrophysiology; type: functional, cell-based, Oocyte; conditions: read-out: IC50; how it was run: as §1
[5] = biological target: Ionotropic glutamate receptor NMDA 1/2D (Rattus norvegicus, UniProt P35439+Q62645); test: Antagonist activity at rat recombinant NR1-NR2D receptor expressed in Xenopus oocytes at holding potential of -40mV by two-electrode voltage-clamp electrophysiology; type: functional, cell-based, Oocyte
How it was run: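 Oocytes expressing rat NR1-1a with NR2A, NR2B, NR2C or NR2D, clamped at −40 mV in Ba2+/HEPES recording solution pH 7.4, 23°C. Current evoked by 100 μM glutamate plus 30 μM glycine. Final DMSO 0.05-0.5%, 5-7 inhibitor concentrations, ≥4 oocytes each. IC50 from Hill fit of normalized mean composite data. Some NR2A oocytes given BAPTA-AM or K-BAPTA.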

[6] = biological target: Glutamate NMDA receptor; Grin1/Grin2c (Rattus norvegicus, UniProt P35439+Q00961); test: Antagonist activity at rat recombinant NR1-NR2C receptor expressed in Xenopus oocytes at holding potential of -40mV by two-electrode voltage-clamp electrophysiology; type: functional, cell-based, Oocyte; how it was run: as §1
Glutamate receptor 1 = Glutamate receptor 1 (Rattus norvegicus, UniProt P19490); test: Antagonist activity at rat recombinant GLuR1 expressed in Xenopus oocytes assessed as inhibition of glutamate-induced current by two-electrode voltage-clamp electrophysiology; type: functional, cell-based, Oocyte
How it was run: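 Two-electrode voltage clamp at −40 mV on Xenopus oocytes expressing rat GluR1, perfused with 90 NaCl, 1.0 KCl, 0.5 BaCl2, 0.005 EDTA, 10 HEPES (mM), pH 7.4, 23°C; activated by 100 μM glutamate. From 20 mM DMSO stocks, 5-7 concentrations, ≥4 oocytes each. Hill fit to mean composite curves normalized to control, minimum usually fixed at 0. Response >75% at 100 μM reported as >300 μM.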

Ionotropic glutamate receptor NMDA 1/2D, sequence (Q62645 whole entry, other chains not shown): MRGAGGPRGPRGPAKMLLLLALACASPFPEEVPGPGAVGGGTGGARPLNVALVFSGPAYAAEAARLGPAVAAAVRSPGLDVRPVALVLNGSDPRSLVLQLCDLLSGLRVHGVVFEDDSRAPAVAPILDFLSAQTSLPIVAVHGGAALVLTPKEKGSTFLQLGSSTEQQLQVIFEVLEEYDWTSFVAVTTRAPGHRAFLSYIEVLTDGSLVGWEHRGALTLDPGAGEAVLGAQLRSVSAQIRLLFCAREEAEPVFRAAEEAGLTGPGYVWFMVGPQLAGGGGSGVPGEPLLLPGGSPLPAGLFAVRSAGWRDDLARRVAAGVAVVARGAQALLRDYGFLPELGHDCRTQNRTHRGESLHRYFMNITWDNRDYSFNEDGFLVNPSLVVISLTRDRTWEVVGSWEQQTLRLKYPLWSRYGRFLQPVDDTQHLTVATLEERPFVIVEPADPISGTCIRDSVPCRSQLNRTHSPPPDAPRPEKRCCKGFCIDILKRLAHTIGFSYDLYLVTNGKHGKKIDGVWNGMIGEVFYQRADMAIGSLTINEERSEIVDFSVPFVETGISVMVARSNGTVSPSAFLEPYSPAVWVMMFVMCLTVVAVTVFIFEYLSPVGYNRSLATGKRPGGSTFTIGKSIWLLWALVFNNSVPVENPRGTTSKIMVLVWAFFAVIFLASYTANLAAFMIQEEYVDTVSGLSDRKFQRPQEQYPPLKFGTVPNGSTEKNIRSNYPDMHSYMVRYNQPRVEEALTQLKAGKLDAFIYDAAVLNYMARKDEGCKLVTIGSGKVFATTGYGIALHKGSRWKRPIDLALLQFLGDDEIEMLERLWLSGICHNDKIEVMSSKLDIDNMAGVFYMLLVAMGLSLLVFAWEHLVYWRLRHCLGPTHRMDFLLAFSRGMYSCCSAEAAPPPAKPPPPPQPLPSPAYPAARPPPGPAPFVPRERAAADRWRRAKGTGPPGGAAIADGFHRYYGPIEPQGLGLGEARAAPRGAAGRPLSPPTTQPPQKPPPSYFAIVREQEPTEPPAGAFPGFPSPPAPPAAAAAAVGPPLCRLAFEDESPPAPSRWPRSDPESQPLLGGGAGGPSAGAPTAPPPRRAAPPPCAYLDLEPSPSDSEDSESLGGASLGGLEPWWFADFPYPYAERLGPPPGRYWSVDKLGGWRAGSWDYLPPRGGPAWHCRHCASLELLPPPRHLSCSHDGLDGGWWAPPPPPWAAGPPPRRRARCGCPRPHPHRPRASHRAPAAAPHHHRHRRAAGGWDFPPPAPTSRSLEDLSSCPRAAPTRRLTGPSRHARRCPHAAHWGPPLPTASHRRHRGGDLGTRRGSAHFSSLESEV
Glutamate receptor 1, sequence (P19490 whole entry, the tested form may be a part): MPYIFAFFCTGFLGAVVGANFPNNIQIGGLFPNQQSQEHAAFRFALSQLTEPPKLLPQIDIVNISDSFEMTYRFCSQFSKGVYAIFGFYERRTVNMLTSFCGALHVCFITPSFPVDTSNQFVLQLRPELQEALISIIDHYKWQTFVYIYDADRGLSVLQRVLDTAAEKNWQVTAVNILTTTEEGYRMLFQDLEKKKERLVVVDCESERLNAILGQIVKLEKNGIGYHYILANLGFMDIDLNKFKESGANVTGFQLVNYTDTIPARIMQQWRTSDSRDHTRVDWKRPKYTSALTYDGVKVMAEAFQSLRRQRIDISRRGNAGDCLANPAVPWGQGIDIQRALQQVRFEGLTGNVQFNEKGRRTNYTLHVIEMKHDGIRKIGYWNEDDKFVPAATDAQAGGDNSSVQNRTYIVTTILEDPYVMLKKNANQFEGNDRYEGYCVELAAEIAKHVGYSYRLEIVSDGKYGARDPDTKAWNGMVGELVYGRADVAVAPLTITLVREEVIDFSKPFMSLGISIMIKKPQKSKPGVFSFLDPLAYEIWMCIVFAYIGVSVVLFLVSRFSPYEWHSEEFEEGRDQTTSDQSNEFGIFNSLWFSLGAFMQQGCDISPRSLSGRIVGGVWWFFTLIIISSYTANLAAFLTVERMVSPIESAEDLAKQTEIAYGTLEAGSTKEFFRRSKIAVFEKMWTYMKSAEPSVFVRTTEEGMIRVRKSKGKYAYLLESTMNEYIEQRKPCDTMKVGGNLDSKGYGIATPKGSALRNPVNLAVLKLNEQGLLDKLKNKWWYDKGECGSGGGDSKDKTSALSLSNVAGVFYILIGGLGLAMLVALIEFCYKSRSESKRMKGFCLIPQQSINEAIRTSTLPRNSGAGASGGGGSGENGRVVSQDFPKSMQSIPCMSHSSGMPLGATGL
Glutamate NMDA receptor; Grin1/Grin2b, sequence (Q00960 whole entry, other chains not shown): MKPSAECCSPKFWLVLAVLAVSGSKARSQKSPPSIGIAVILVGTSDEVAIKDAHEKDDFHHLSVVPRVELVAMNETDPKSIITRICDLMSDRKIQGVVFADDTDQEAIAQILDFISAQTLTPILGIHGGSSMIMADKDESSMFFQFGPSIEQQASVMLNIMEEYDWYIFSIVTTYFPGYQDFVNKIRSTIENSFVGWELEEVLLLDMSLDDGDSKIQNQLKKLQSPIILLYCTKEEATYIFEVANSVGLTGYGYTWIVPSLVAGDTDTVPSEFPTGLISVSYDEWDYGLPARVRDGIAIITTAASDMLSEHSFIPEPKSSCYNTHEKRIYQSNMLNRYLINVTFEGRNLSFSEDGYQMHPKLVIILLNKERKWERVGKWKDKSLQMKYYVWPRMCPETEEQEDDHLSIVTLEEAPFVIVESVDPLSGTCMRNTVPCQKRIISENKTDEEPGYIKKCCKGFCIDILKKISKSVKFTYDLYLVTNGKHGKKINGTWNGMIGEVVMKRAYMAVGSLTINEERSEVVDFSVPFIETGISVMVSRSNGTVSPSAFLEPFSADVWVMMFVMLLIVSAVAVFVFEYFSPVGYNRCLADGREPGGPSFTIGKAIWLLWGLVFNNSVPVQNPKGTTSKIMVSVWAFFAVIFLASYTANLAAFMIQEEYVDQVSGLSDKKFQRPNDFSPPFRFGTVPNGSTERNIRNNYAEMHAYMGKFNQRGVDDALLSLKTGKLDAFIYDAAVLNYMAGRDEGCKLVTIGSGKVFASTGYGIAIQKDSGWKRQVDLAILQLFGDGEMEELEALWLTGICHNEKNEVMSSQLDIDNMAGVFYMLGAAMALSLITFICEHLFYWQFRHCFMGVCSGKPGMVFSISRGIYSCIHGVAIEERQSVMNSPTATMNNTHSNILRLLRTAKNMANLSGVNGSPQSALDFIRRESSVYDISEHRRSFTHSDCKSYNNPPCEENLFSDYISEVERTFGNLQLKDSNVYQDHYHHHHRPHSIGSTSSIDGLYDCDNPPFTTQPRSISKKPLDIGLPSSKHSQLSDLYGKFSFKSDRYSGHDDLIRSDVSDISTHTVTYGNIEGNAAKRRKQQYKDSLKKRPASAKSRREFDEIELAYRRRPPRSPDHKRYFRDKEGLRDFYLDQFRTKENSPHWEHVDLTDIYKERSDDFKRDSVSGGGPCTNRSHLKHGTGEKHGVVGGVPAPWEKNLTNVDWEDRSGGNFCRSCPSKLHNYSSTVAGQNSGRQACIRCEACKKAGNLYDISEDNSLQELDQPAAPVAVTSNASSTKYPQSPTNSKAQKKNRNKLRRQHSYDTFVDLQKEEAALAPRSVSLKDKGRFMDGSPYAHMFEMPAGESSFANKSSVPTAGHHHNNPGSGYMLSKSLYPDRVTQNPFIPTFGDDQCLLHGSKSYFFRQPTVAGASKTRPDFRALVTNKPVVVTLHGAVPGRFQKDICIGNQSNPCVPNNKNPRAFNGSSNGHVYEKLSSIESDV
Glutamate NMDA receptor; Grin1/Grin2c, sequence (Q00961 whole entry, other chains not shown): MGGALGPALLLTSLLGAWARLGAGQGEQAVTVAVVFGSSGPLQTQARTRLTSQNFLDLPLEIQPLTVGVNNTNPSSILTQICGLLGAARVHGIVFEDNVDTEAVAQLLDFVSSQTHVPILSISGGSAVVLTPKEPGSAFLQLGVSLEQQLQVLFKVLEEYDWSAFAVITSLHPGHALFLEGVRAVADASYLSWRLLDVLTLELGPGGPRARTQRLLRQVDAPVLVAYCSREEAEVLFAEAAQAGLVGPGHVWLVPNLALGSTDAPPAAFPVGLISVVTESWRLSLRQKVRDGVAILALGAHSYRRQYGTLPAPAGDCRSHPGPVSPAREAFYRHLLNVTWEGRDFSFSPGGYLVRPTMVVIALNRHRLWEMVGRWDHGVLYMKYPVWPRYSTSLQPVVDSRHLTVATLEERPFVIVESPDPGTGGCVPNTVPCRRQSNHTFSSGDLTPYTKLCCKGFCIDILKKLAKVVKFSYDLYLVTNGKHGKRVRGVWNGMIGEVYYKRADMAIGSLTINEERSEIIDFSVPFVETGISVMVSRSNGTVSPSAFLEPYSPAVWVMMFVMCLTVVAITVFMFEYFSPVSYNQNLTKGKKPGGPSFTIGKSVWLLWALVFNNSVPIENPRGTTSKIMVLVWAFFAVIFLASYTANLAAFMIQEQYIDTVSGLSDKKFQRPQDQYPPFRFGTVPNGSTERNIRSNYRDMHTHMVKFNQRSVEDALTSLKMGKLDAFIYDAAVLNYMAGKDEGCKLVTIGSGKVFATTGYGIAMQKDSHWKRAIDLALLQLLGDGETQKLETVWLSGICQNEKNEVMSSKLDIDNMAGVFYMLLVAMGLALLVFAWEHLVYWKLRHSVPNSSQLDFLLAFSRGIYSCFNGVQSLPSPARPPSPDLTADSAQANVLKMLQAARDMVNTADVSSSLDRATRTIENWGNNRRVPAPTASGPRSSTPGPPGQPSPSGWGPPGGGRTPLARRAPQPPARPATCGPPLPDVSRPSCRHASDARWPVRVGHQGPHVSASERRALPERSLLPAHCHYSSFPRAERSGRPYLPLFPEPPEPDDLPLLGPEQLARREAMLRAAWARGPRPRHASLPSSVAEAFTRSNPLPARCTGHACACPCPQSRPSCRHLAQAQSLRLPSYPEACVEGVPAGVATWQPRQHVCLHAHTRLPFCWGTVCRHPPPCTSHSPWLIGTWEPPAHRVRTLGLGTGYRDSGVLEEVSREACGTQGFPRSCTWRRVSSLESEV

Work on `Cc1ccc2nc(/C=C/c3cccc([N+](=O)[O-])c3)n(-c3ccc(C(=O)O)cc3)c(=O)c2c1` yielded an IC50 [1] of 12 µM, a Ratio IC50 (Rattus norvegicus [2]) of 14 and a Ratio IC50 (Rattus norvegicus [3]) of 6. It also gave an IC50 [4] of 15 µM, an IC50 [5] of 2 µM and an IC50 [6] of 5 µM. It also gave an IC50 (Glutamate receptor 1) of 27 µM.
Work on `O=C(O)c1ccc(-n2c(/C=C/c3cccc([N+](=O)[O-])c3)nc3ccc(O)cc3c2=O)cc1` yielded an IC50 [1] of 237 µM, a Ratio IC50 (Rattus norvegicus [2]) of 10 and a Ratio IC50 (Rattus norvegicus [3]) of 24. For the same compound, the IC50 [4] was > 300 µM, the IC50 [5] was 10 µM and the IC50 [6] was 43 µM. It also gave an IC50 (Glutamate receptor 1) of 96 µM.
Work on `O=C(O)c1ccc(-n2c(/C=C/c3ccccc3)nc3ccc(I)cc3c2=O)cc1` yielded an IC50 [1] of 53 µM, a Ratio IC50 (Rattus norvegicus [2]) of 6 and a Ratio IC50 (Rattus norvegicus [3]) of 13. It also gave an IC50 [4] of 66 µM, an IC50 [5] of 4 µM and an IC50 [6] of 13 µM. For the same compound, the IC50 (Glutamate receptor 1) was 23 µM.
Compound `O=C(O)c1ccc(-n2c(/C=C/c3cccc([N+](=O)[O-])c3)nc3cc(Cl)ccc3c2=O)cc1` has an IC50 [1] of 32 µM, a Ratio IC50 (Rattus norvegicus [2]) of 3 and a Ratio IC50 (Rattus norvegicus [3]) of 2. The IC50 [4] was 52 µM, the IC50 [5] was 15 µM and the IC50 [6] was 16 µM. The IC50 (Glutamate receptor 1) was 41 µM.
`CN(C)c1ccc(/C=C/c2nc3ccccc3c(=O)n2-c2ccc(C(=O)O)cc2)cc1` was tested, and the IC50 [1] was > 300 µM, the Ratio IC50 (Rattus norvegicus [2]) was > 5 and the Ratio IC50 (Rattus norvegicus [3]) was > 5. The IC50 [4] was > 300 µM, the IC50 [5] was 53 µM and the IC50 [6] was 63 µM. For the same compound, the IC50 (Glutamate receptor 1) was > 300 µM.
For `O=C(O)c1cccc(-n2c(/C=C/c3cccc([N+](=O)[O-])c3)nc3ccc(I)cc3c2=O)c1`, the IC50 [1] was 8 µM, the Ratio IC50 (Rattus norvegicus [2]) was 21 and the Ratio IC50 (Rattus norvegicus [3]) was 8. For the same compound, the IC50 [4] was 11 µM, the IC50 [5] was 1 µM and the IC50 [6] was 2 µM. The IC50 (Glutamate receptor 1) was 21 µM.
For `COc1ccc2nc(/C=C/c3cccc([N+](=O)[O-])c3)n(-c3ccc(C(=O)O)cc3)c(=O)c2c1`, the IC50 [1] was 229 µM, the Ratio IC50 (Rattus norvegicus [2]) was > 100 and the Ratio IC50 (Rattus norvegicus [3]) was 76. For the same compound, the IC50 [4] was > 300 µM, the IC50 [5] was 3 µM and the IC50 [6] was 6 µM. For the same compound, the IC50 (Glutamate receptor 1) was > 300 µM.
With `COc1ccc2cc(/C=C/c3nc4ccccc4c(=O)n3-c3ccc(C(=O)O)cc3)ccc2c1` the IC50 [1] was 63 µM, the Ratio IC50 (Rattus norvegicus [2]) was 9 and the Ratio IC50 (Rattus norvegicus [3]) was 6. It also gave an IC50 [4] of 36 µM, an IC50 [5] of 11 µM and an IC50 [6] of 20 µM. It also gave an IC50 (Glutamate receptor 1) of 103 µM.
In the case of `Cc1ccccc1-n1c(/C=C/c2cccnc2)nc2ccc(I)cc2c1=O`, the IC50 [1] is reported as > 300 µM, the Ratio IC50 (Rattus norvegicus [2]) is reported as 3 and the Ratio IC50 (Rattus norvegicus [3]) is reported as > 12. For the same compound, the IC50 [4] was 156 µM, the IC50 [5] was 25 µM and the IC50 [6] was 70 µM. The IC50 (Glutamate receptor 1) was 83 µM.
In the case of `O=c1c2cc(I)ccc2nc(/C=C/c2cccnc2)n1-c1ccccc1[N+](=O)[O-]`, the IC50 [1] is reported as 206 µM, the Ratio IC50 (Rattus norvegicus [2]) is reported as 60 and the Ratio IC50 (Rattus norvegicus [3]) is reported as 41. The IC50 [4] was 105 µM, the IC50 [5] was 5 µM and the IC50 [6] was 19 µM. The IC50 (Glutamate receptor 1) was > 300 µM.
In the case of `O=C(O)c1ccc(-n2c(/C=C/c3cccc4ccccc34)nc3ccccc3c2=O)cc1`, the IC50 [1] is reported as 25 µM, the Ratio IC50 (Rattus norvegicus [2]) is reported as 14 and the Ratio IC50 (Rattus norvegicus [3]) is reported as 4. The IC50 [4] was 68 µM, the IC50 [5] was 6 µM and the IC50 [6] was 22 µM. The IC50 (Glutamate receptor 1) was 82 µM.
`COc1cccc(/C=C/c2nc3ccc(OC)cc3c(=O)n2-c2ccc(C(=O)O)cc2)c1` showed an IC50 [1] of 73 µM, a Ratio IC50 (Rattus norvegicus [2]) of 24 and a Ratio IC50 (Rattus norvegicus [3]) of 8. For the same compound, the IC50 [4] was 109 µM, the IC50 [5] was 9 µM and the IC50 [6] was 18 µM. The IC50 (Glutamate receptor 1) was 220 µM.
Work on `O=C(O)c1ccc(-n2c(/C=C/c3cccnc3)nc3ccc(I)cc3c2=O)cc1` yielded an IC50 [1] of 26 µM, a Ratio IC50 (Rattus norvegicus [2]) of 15 and a Ratio IC50 (Rattus norvegicus [3]) of 7. It also gave an IC50 [4] of 31 µM, an IC50 [5] of 4 µM and an IC50 [6] of 6 µM. For the same compound, the IC50 (Glutamate receptor 1) was 61 µM.
Compound `O=C(O)c1ccc(-n2c(/C=C/c3cccc([N+](=O)[O-])c3)nc3ccc(Br)cc3c2=O)cc1` has an IC50 [1] of 17 µM, a Ratio IC50 (Rattus norvegicus [2]) of 8 and a Ratio IC50 (Rattus norvegicus [3]) of 17. It also gave an IC50 [4] of 13 µM, an IC50 [5] of 1 µM and an IC50 [6] of 2 µM. It also gave an IC50 (Glutamate receptor 1) of 8 µM.
`COc1ccc2nc(/C=C/c3cccc([N+](=O)[O-])c3)n(-c3cccc(C(=O)O)c3)c(=O)c2c1` showed an IC50 [1] of 208 µM, a Ratio IC50 (Rattus norvegicus [2]) of 22 and a Ratio IC50 (Rattus norvegicus [3]) of 16. For the same compound, the IC50 [4] was > 300 µM, the IC50 [5] was 13 µM and the IC50 [6] was 24 µM. For the same compound, the IC50 (Glutamate receptor 1) was 289 µM.
